# ChEMBL document CHEMBL5705897, “Characterization of WZ4003 and HTH-01-015 as selective inhibitors of the LKB1-tumour-suppressor-activated NUAK kinases” (Biochem J, 2014)
# Active and inactive are the calls of the source. The calls are words filed in the database; no cut-off is given here.
# How the values were obtained:
# [1] = biological target: Mitogen-activated protein kinase 13 (Homo sapiens) (UniProt O15264); assay: Inhibition of recombinant human GST-tagged P38delta (1 to 365 residues) expressed in Escherichia coli assessed as remaining activity at 1 uM using MBP as substrate incubated for 30 mins in presence of [gamma-33P]ATP by filter binding method relative to control
# Procedure, shortened: (§1)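 Screened at the International Centre for Protein Kinase Profiling against a 140-kinase panel, with inhibitor at 0.1 or 1 μM; activity expressed as percentage of DMSO control reactions, mean of triplicate reactions.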
# [2] = biological target: T1, NUAK family SNF1-like kinase 1 (Homo sapiens) (UniProt O60285); assay: Inhibition of NUAK1 in human U2OS cells assessed as reduction in MYPT1 phosphorylation at Ser445 residues at 10 uM after 16 hrs by immunoblot analysis; assay type: cell-based
# T1 sequence (whole entry): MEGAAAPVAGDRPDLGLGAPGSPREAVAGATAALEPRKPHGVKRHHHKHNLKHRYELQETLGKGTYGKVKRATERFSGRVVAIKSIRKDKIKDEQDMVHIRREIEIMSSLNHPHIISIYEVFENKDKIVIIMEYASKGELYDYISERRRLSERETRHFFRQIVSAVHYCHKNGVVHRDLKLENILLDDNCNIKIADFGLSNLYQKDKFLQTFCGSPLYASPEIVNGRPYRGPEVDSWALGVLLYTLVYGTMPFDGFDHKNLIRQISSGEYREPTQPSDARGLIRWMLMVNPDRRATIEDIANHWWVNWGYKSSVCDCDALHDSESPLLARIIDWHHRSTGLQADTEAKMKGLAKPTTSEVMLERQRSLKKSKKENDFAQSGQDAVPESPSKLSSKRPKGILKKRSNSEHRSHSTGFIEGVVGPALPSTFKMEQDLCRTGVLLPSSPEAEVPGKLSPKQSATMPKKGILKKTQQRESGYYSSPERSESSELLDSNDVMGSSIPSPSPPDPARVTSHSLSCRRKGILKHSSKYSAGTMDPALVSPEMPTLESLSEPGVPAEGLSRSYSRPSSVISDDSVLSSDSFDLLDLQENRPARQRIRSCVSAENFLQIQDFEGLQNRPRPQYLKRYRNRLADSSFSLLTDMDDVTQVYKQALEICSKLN
# Procedure, shortened: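 U2OS cells or NUAK1+/+ MEFs treated with or without 10 μM inhibitor for 16 h, then 20 min in EDTA-PBS dissociation buffer with 10 μM inhibitor or DMSO; detached by tapping and 70 g 3 min spin, lysed immediately and immunoblotted for MYPT1 p-Ser445; three separate experiments.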
# [3] = test system: U2OS; assay: Antiproliferative activity against human U2OS cells assessed as reduction in cell viability at 10 uM after 5 days by CellTiter 96 non-radioactive cell proliferation assay; assay type: functional, cell-based; conditions: time 5.0 day
# Procedure, shortened: (§2)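 Colorimetric CellTiter 96 AQueous proliferation assay in 96-well format; 2000 cells/well seeded for U2OS, 3000 cells/well for MEFs; grown 5 days with or without 10 μM inhibitor; run in triplicate. Inhibitors dissolved in DMSO, final DMSO in medium ≤1%. MEFs cultured in DMEM/10% FBS, glutamine, non-essential amino acids, sodium pyruvate.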
# [4] = biological target: Serine/threonine-protein kinase BRSK2 (Homo sapiens) (UniProt Q8IWQ3); assay: Inhibition of recombinant human N-terminal His6-tagged BRSK2 (2 to 674 residues) expressed in baculovirus infected Sf21 cells assessed as remaining activity at 1 uM using KKLNRTLSFAEPG as substrate incubated for 30 mins in presence of [gamma-33P]ATP by filter binding method relative to control; procedure, shortened: as §1
# [5] = biological target: T1, NUAK family SNF1-like kinase 1 (Homo sapiens); assay: Inhibition of NUAK1 in HEK293 cells assessed as reduction in MYPT1 phosphorylation at Ser445 residue incubated for 16 hrs by immunoblot analysis; assay type: cell-based; conditions: dose 3-10 µM
# Procedure, shortened: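 HEK-293 cells exposed to inhibitor or DMSO for 16 h; medium replaced by EDTA-PBS dissociation buffer with the same inhibitor concentration to induce detachment (gentle tapping, 70 g, 3 min); cells lysed at once; MYPT1 immunoprecipitated from 0.5 mg lysate, blotted for p-Ser445 and total MYPT1; repeated three times.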
# [6] = biological target: cAMP-dependent protein kinase catalytic subunit alpha (Homo sapiens) (UniProt P17612); assay: Inhibition of recombinant human N-terminal GST-tagged PKAalpha (2 to 351 residues) expressed in Escherichia coli assessed as remaining activity at 1 uM using Kemptide as substrate incubated for 30 mins in presence of [gamma-33P]ATP by filter binding method relative to control; procedure, shortened: as §1
# [7] = biological target: Ephrin type-B receptor 4 (Homo sapiens) (UniProt P54760); assay: Inhibition of recombinant human N-terminal His6-tagged EPHB4 (561 to 987 residues) expressed in baculovirus infected Sf21 cells assessed as remaining activity at 1 uM using Poly (Glu,Tyr) as substrate incubated for 30 mins in presence of [gamma-33P]ATP by filter binding method relative to control
# Procedure, shortened: (§3)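 Run within a 140-kinase specificity panel at the International Centre for Protein Kinase Profiling. Compounds were dissolved in DMSO and tested in vitro at 0.1 or 1 μM. Activity is expressed as percentage of kinase activity in DMSO control reactions, as the mean ± S.D. of triplicate reactions.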
# [8] = biological target: Dual specificity tyrosine-phosphorylation-regulated kinase 3 (Homo sapiens) (UniProt O43781); assay: Inhibition of recombinant human N-terminal GST-tagged DYRK3 (1 to 588 residues) expressed in Escherichia coli assessed as remaining activity at 1 uM using KKISGRLSPIMTEQ as substrate incubated for 30 mins in presence of [gamma-33P]ATP by filter binding method relative to control; procedure, shortened: as §1
# [9] = test system: Ribosomal protein S6 kinase beta-1 (Homo sapiens), P23443 [T412E]; assay: Inhibition of recombinant human His6-tagged S6K1 T412E mutant (1 to 421 residues) expressed in baculovirus infected Sf21 cells assessed as remaining activity at 1 uM using KKRNRTLTV as substrate incubated for 30 mins in presence of [gamma-33P]ATP by filter binding method relative to control; procedure, shortened: as §3
# [10] = test system: MEF; assay: Antiproliferative activity against NUAK1+/+ MEF cells assessed as reduction in cell viability at 10 uM after 5 days by CellTiter 96 non-radioactive cell proliferation assay; assay type: functional, cell-based; conditions: Mus musculus, time 5.0 day; procedure, shortened: as §2
# Ribosomal protein S6 kinase beta-1 (Homo sapiens), P23443 [T412E], sequence (P23443 whole entry T412E, looked up, the tested form may be a part): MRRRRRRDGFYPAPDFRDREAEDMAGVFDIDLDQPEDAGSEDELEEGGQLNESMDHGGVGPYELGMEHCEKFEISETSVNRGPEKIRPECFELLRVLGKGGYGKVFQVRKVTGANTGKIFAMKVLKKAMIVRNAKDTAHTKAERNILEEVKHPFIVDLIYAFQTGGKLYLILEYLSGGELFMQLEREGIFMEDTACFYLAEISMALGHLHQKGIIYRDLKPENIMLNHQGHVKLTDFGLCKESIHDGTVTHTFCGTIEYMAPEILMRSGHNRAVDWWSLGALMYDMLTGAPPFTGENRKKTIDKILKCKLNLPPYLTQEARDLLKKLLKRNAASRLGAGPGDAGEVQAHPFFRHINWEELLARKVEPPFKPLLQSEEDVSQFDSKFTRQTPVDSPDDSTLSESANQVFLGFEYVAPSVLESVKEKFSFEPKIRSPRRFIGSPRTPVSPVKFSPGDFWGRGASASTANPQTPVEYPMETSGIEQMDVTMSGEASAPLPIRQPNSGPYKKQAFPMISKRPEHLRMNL
# Ephrin type-B receptor 4 (Homo sapiens), sequence (P54760 whole entry, the tested form may be a part): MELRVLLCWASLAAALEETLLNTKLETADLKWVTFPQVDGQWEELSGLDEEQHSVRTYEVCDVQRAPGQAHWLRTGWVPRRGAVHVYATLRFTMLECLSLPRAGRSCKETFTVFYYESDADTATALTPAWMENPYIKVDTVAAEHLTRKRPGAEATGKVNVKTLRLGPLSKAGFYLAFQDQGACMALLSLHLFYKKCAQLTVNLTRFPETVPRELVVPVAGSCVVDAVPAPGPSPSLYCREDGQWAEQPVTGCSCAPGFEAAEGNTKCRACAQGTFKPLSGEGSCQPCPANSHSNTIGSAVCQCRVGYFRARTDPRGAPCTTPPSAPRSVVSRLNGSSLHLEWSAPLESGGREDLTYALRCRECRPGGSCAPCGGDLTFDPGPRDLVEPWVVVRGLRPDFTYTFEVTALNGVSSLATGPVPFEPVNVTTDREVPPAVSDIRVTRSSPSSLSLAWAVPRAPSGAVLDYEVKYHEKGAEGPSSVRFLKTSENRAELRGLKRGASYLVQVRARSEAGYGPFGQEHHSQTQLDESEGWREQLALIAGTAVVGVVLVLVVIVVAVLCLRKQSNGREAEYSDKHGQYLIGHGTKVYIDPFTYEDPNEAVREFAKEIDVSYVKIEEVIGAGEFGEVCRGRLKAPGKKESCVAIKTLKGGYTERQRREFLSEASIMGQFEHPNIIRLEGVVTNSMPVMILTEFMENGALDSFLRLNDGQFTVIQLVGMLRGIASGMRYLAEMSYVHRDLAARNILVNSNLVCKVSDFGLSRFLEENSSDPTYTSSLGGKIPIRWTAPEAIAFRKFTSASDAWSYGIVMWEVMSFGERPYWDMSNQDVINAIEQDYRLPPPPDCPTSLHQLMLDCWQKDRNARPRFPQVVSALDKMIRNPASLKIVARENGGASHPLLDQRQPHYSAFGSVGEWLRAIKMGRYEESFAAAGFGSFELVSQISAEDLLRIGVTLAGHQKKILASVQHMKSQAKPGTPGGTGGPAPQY
# Dual specificity tyrosine-phosphorylation-regulated kinase 3 (Homo sapiens), sequence (O43781 whole entry, the tested form may be a part): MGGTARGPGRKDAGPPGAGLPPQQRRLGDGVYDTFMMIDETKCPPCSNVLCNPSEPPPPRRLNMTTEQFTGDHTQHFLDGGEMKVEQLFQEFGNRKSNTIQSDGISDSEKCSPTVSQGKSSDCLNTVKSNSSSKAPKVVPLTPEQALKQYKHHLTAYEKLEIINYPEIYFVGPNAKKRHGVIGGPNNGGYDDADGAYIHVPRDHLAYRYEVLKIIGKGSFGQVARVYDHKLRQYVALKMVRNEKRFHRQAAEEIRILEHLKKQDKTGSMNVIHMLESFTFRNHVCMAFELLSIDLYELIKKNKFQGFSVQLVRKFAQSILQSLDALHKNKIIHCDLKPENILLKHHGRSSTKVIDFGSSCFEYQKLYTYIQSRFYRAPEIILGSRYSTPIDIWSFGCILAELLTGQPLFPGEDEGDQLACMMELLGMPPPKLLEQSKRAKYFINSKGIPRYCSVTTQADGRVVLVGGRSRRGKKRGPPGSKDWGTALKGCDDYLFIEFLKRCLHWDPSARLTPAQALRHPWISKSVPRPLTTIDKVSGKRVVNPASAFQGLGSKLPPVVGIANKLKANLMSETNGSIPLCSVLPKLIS
# Serine/threonine-protein kinase BRSK2 (Homo sapiens), sequence (Q8IWQ3 whole entry, the tested form may be a part): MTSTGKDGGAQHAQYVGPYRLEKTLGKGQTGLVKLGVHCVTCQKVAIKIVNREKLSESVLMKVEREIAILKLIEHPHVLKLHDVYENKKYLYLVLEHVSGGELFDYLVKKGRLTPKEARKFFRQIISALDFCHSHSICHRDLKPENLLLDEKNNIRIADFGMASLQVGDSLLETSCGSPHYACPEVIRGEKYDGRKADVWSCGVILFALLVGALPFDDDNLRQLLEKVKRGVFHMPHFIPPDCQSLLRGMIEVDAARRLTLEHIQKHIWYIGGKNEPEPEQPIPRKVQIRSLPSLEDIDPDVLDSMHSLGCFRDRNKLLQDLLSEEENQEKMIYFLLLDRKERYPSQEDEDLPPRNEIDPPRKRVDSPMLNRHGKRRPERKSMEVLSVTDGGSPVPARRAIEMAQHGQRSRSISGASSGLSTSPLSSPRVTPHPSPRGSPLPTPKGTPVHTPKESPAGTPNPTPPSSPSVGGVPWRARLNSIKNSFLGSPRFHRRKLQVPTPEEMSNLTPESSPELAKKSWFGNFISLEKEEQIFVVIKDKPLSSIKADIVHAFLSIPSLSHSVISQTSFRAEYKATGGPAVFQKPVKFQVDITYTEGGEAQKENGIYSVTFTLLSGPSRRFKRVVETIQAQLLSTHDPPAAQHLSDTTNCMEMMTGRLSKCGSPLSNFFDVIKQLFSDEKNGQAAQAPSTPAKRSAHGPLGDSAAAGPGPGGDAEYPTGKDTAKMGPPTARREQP
# Mitogen-activated protein kinase 13 (Homo sapiens), sequence (O15264 whole entry, the tested form may be a part): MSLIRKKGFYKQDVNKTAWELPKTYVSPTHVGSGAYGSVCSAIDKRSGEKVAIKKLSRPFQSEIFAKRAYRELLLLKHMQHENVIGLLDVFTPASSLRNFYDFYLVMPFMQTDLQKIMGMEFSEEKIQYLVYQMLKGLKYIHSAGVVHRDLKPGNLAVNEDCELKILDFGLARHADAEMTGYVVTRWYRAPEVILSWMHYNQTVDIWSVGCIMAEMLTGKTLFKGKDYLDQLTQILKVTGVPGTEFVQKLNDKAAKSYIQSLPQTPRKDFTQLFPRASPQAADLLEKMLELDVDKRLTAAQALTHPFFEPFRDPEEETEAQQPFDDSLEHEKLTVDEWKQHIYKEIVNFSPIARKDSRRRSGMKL
smiles,measurement,setting,value
CCC(=O)Nc1cccc(Oc2nc(Nc3ccc(N4CCN(C)CC4)cc3OC)ncc2Cl)c1,Activity,[1],63%
same,inhibition,[2],Active
same,inhibition,[3],Active
same,Activity,[4],75%
same,inhibition,[5],Dose-Dependent Effect
same,Activity,[6],84%
same,Activity,[7],83%
same,Activity,[8],71%
same,Activity,[9],83%
same,inhibition,[10],Active
